NR1D1 modulator: modulators of human Rev-erb alpha DNA binding; P20393; Rev-erbα–FITC-DNA binding, fluorescence polarization, 90 min; activity, % at 10 µM; 0.79% of 370,000 active; AID 1259318;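 active = activity above about 14%, limit read from the data; passing the limit was not always enough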;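 also: 0% = DMSO wells with 35 nM protein and 100% = DMSO wells with 750 nM protein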
Target sequence (P20393 whole entry, looked up): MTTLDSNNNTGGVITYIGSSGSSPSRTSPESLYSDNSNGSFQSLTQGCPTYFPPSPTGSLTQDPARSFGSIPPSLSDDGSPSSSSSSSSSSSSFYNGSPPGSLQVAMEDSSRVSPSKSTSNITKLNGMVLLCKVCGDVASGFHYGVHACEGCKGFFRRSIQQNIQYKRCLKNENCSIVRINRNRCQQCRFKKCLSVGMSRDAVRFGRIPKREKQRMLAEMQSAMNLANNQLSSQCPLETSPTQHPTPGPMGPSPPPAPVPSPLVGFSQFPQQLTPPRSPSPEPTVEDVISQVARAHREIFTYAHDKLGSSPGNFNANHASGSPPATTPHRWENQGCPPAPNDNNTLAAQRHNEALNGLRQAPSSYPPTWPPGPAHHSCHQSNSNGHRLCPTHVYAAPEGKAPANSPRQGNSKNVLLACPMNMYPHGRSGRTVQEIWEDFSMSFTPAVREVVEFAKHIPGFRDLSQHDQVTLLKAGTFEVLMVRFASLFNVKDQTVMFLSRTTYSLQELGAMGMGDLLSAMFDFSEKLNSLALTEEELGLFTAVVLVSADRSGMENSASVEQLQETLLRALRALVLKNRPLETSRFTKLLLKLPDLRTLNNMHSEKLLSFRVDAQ
NR2E3 ag-1: agonists of human NR2E3 nuclear receptor. CHO-S Gal4-NCOR/VP16-NR2E3 two-hybrid, luciferase. Q9Y5X4. 0.35% of 360,000 active. inhibition of corepressor binding, % at 3.98 µM;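 active = inhibition above the mean of all tested compounds plus 3 SD, cut at about 70% in these data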;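 also: 0% = DMSO with NR2E3 transfected cells and 100% = cells lacking NR2E3 construct; higher means lower luciferase signal from less NR2E3 corepressor binding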
NR2E3 ag-2: NR2E3 (human) agonism. Q9Y5X4. GST-NR2E3/biotin-RetCOR TR-FRET, 1536-well. inhibition of corepressor binding, % at 4.78 µM. 0.12% of 320,000 active;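 active = percent inhibition above the cutoff of mean plus 3 SD of all tested compounds, set per screening campaign, cut at about 20% in these data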;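 also: 0% = DMSO wells and 100% = biotin wells as full block of FRET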
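Material: NR2E3–RetCOR corepressor complex / Amount: 1.35 nM GST-NR2E3 / Medium: Tris pH 7.5 / Compound: single nominal compound dose of 4.8 µM / Incubation: 5 h at 4 °C / Technique: TR-FRET, Eu(K)-anti-GST donor, streptavidin-D2 acceptor, ex 340, em 617/671 nm / Read-out basis: percent loss of FRET ratio relative to control wells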
PG9 Ab binder: PG9 antibody binding by small molecule; TR-FRET gp120-PG9 antibody binding; inhibition, % at 6.7 µM; 0.43% of 360,000 active; in the data active = inhibition above about 8.5%
PG9 binder conf: PG9 antibody binding, confirmed; 90% of 1,500 active; inhibition, % at 6.7 µM; AID 651571; TR-FRET PG9 antibody binding, biochemical; shares compounds with PG9 Ab binder; in the data active = inhibition above about 9%
PGV04 counter: PGV04 control antibody binding, counter-screen | shares compounds with PG9 Ab binder | TR-FRET PGV04 antibody-gp120 binding, biochemical | inhibition, % at 6.7 µM | 95% of 1,500 active | AID 651604; in the data active = inhibition above about 9.5%
NR1D1 mod conf: confirmation of modulators of human Rev-erb alpha DNA binding. AID 1259319. shares compounds with NR1D1 modulator. 61% of 3,000 active. Rev-erb alpha FITC-DNA binding, fluorescence polarization, 90 min. activation, % at 25 µM;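 active = activation at or above a set limit, or at least 3 SD above the negative control mean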;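 also: 0% = 35 nM protein with DMSO and 100% = 750 nM protein high control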
RORg counter: counter-screen for Rev-erb alpha modulators: RORgamma DNA binding | shares compounds with NR1D1 modulator | 8% of 910 active | purified RORgamma protein-FITC-DNA binding, fluorescence polarization | AID 1259320 | IC50, µM;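 active = Compounds whose fitted half-maximal concentration for disrupting protein-DNA binding is below 10 micromolar; the record names Rev-erb in its text, so the target is in doubt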
* marks the source's active call; other numbers are inactive results; . = not tested or not shown. The list is not random: actives were taken first. Their share in the collection is about 1.5%.

SMILES	NR1D1 modulator	NR2E3 ag-1	NR2E3 ag-2	PG9 Ab binder	PG9 binder conf	PGV04 counter	NR1D1 mod conf	others
COc1ccc(N2C(=O)c3cc4ccccc4cc3C2=O)cc1	10.9	-16.8	0.7	-1.2	.	.	.
Cc1cc(C(=O)OCC(=O)Nc2ccccc2)c(C)o1	4.3	-12.9	3.6	-1.1	.	.	.
CCn1c2ccccc2c2cc(NC(=O)COC(=O)c3ccccc3F)ccc21	25.1*	-27.1	10.3	28.4*	33.2*	55.8*	22.9*
COC(=O)c1c(-c2ccccc2)csc1NC(=O)c1ccco1	18.6*	-85.1	1.1	17.1*	9.8*	14.2*	15.2
CCN1/C(=C2/SC(=S)N(C)C2=O)C=Cc2cc(C)ccc21	2.1	-23.3	-2.0	-4.2	.	.	.
CCOc1ccc(C(=O)OCC(=O)Nc2cc(C)on2)cc1OCC	57.6*	24.4	2.8	22.3*	4.1	16.2*	31.0*
CCOc1ccc(S(=O)(=O)Nc2nc3ccccc3nc2-n2ccc(=NC(=O)c3ccccc3C)cc2)cc1	39.1*	-1.5	-0.6	40.2*	32.3*	65.2*	59.3*	RORg counter=>40
COC(=O)Nc1nn(-c2ccc(Cl)cc2)c(=O)c(C#N)c1C	-3.8	6.1	1.6	-2.3	.	.	.
COc1ccc(CN2C(=O)CCCC2(C)c2nnnn2-c2ccc3c(c2)OCCO3)cc1 (stereo not given)	1.7	.	.	.	.	.	.
O=C(C1CCCN(S(=O)(=O)c2ccc([N+](=O)[O-])cc2)C1)N1CCN(Cc2ccccc2)CC1 (stereo not given)	-0.6	.	.	.	.	.	.
O=S1(=O)c2c(cccc2N2CCSCC2)Oc2ccccc2CN1Cc1cn(Cc2ccc(C(F)(F)F)cc2)nn1	1.8	.	.	.	.	.	.
Cc1ccc2nc(NC(=O)c3ccc4c(c3)OCO4)sc2c1	28.6*	-116.5	-7.3	17.9*	20.8*	31.6*	12.1
Cc1cc(C)c2c(N)c(C(=O)Nc3ccccc3Br)sc2n1	38.3*	-81.8	-10.3	9.1*	23.3*	38.2*	27.9*
C[Si](C)(C)O[Si](C)(C)O[Si](C)(C)C	-4.2	.	.	.	.	.	.
COc1ccccc1CNC(=O)N1CCN(Cc2nc3ccccc3c(=O)[nH]2)CC1	5.5	.	.	.	.	.	.
CCOC(=O)c1cc2sc(C)cc2n1CC(=O)NCCc1ccccc1	31.8*	24.9	-15.7	55.2*	49.2*	53.1*	13.5
Cc1onc(-c2ccccc2)c1C(=O)Nc1nc(-c2cc(F)ccc2F)cs1	54.8*	-71.3	0.3	51.8*	49.9*	64.6*	64.8*	RORg counter=>40
C=C(C)/C=C1/CN(Cc2ccc3c(c2)OCO3)C(=N)N1C(=O)OCc1ccccc1	2.4	.	.	.	.	.	.
O=C(CCCCn1c(=S)[nH]c2ccsc2c1=O)NCc1ccc2c(c1)OCO2	20.0*	18.3	0.9	15.3*	16.4*	28.1*	13.9
COc1cccc(CCNS(=O)(=O)c2c(C)n[nH]c2C)c1	-6.0	.	.	.	.	.	.
Cc1ccnc2c1ccc1ccccc12	1.5	-20.1	-2.9	-2.6	.	.	.
CCc1nc(Nc2cc(OC)ccc2OC)c2oc3ccccc3c2n1	22.1*	-56.2	4.8	13.4*	20.0*	25.2*	12.1
CCOc1ccccc1NC(=O)NNC(=O)CCn1nc(C)c([N+](=O)[O-])c1C	-8.9	.	.	.	.	.	.
Cc1nc2sc(C(=O)OCC(=O)N3c4ccccc4CC3C)c(C)c2c(=O)[nH]1 (stereo not given)	19.5*	15.3	2.0	9.9*	20.6*	26.1*	14.1
CC(=O)c1ccc(NC(=O)NC2CCCCN(Cc3ccc(Cl)cc3)C2=O)cc1 (stereo not given)	8.6	.	.	.	.	.	.
N=C1C(c2nc3ccccc3s2)=C(O)CN1NC(=O)c1c[nH]c2ccccc12	31.8*	-0.9	-0.5	12.3*	21.9*	39.1*	51.3*	RORg counter=>40
CCN(CC)C(=O)c1ccc2c(=O)n(Cc3ccc4c(c3)OCO4)c(=S)[nH]c2c1	28.6*	-3.1	1.3	24.1*	3.9	8.8	11.0
CCOC(=O)N1CCC(NC(=O)c2ccc3c(c2)sc2nc(-c4ccccc4)cn23)CC1	62.5*	-37.9	-1.9	20.6*	20.8*	37.7*	40.5*
